Screening data as filed in PubChem BioAssay.
Shown are actives, neighbours in structure and some others; about 3.1% of the full set was active somewhere.
KCNQ1 pot: human KCNQ1 channel potentiation or activation. hit rate 0.35% among 310,000. B-score at 10 µM. CHO-K1 KCNQ1, thallium flux FluxOR fluorescence; stronger effect = higher value;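 active means fluorescence ratio B-score, a plate-corrected score, at least three library SD, with initial intensity B-score within 5 SD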
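Assay system: stable KCNQ1 CHO-K1 line; medium: assay buffer, equal DMSO in all wells; timing: 90 min dye loading and 20 min compound exposure, both at room temperature; technique: kinetic FluxOR thallium fluorescence, 10-s 1-Hz baseline, 110-s post-stimulus read; read-out basis: B score of baseline-normalized fluorescence ratio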
KCNQ1 inh: human KCNQ1 channel inhibition. P51787. CHO-K1 KCNQ1, FluxOR thallium flux fluorescence; stronger effect = higher value. B-score at 10 µM. hit rate 1.3% among 310,000. AID 2642;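 active means compounds whose thallium flux B-score, printed positive for inhibition, exceeds three library SD while starting fluorescence stays within three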;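 further: channel opened by potassium depolarization with thallium stimulus after 20 min compound exposure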
KCNK9 block: human KCNK9 channel inhibition; Q9NPC2; HEK293 KCNK9, FluxOR thallium flux fluorescence; stronger effect = lower value; B-score at 10 µM; hit rate 1.2% among 310,000;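 active means ratio B-score over 3 SD below the library mean, with starting fluorescence within 5 SD of its mean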;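 further: negative B-score means less thallium flux so channel inhibition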
KCNK3 inh: human KCNK3 channel inhibition, primary screen | O14649 | CHO-KCNK3 thallium flux, FluxOR fluorescence; stronger effect = lower value | B-score at 10 µM | hit rate 0.84% among 340,000;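 active means B-score under library mean minus 4 SD, starting fluorescence ratio at most library mean plus 5 SD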;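 further: more negative B-score means stronger inhibition of thallium flux through KCNK3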
hERG rescue: hERG (human) protection from proarrhythmic block | CHO-hERG, FluxOR thallium flux, dofetilide IC70 present | activation (rescue from dofetilide block), less the hit threshold, % at 10 µM | hit rate 0.51% among 310,000 | Q12809 | AID 1511;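 active means activation above the mean of controls blocked by dofetilide plus 5 SD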;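 further: thallium influx through hERG after potassium depolarization seen as dye fluorescence rise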
KCNK9 inh conf: human KCNK9 inhibitor confirmation; inhibition, % at 10 µM; AID 492992; hit rate 43% among 4,900; shares compounds with KCNK9 block; HEK293 KCNK9 cells, FluxOR thallium flux fluorescence;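 active means thallium signal inhibited by more than 5 SD of the compound-free buffer control wells, on both duplicate plates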;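 further: 0% = assay buffer control wells without compound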
Kir21 sel: selectivity of KCNK9 modulators against mouse Kir2.1; shares compounds with KCNK9 block; Kir2.1 cells, FluxOR thallium flux fluorescence; inhibition, % at 10 µM; hit rate 4% among 4,900; AID 492993;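 active means thallium signal drop more than 5 SD beyond the mean of the no-compound control wells, seen in both duplicate plates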;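 further: signal is fluorescence rise after thallium addition divided by baseline fluorescence; plate controls were assay buffer only for no effect and full block by chlorpromazine control for full effect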
Target sequence (P35561 whole entry, looked up): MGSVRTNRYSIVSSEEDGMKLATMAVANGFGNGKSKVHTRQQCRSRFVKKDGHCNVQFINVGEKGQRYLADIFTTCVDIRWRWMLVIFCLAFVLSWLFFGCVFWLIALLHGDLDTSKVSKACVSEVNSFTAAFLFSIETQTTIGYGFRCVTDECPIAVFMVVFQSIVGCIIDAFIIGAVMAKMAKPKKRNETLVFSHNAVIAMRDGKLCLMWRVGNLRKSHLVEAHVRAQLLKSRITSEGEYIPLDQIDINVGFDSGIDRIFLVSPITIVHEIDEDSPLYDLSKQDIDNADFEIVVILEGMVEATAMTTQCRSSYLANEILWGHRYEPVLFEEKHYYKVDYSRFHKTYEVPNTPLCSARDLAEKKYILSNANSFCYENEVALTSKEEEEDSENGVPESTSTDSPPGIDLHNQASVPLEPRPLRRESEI
HEK293 Tl ctr: second check of KCNK9 modulator effects in non-induced HEK293 cells. shares compounds with KCNK9 block. FluxOR thallium flux. inhibition, % at 10 µM. hit rate 40% among 4,900. AID 492997;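 active means thallium signal drop beyond 5 SD of the untreated control mean, on both duplicate plates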;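 further: plate controls were buffer only IC0 wells for no effect and SID17386958 at its maximal inhibitory level for full effect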
KCNK3 confirm: confirmation of human KCNK3 two-pore domain potassium channel inhibitors | ratio percent of control, % at 10 µM | shares compounds with KCNK3 inh | CHO-KCNK3 thallium flux, FluxOR fluorescence; 0% buffer, 100% carvedilol maximal block | AID 651638 | hit rate 99% among 2,400;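 active means ratio percent of control, averaged over triplicates, above buffer control mean plus 5 SD, cut at about 64% in these data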;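 further: ratio is the fluorescence rise from min to max over baseline after thallium stimulus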
KCNK3 uninduced: KCNK3 inhibitor counter-screen hit in non-induced cells; shares compounds with KCNK3 inh; non-induced KCNK3 parental cells, FluxOR thallium flux; stronger effect = lower value; thallium flux ratio (lower = more inhibition) at 10 µM; hit rate 40% among 2,400; AID 651747;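 active means thallium flux ratio, averaged over three wells, more than 5 SD below the buffer control mean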;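 further: host cells are CHO cells without KCNK3 induction; ratio is peak minus trough fluorescence over baseline then normalized to buffer controls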
The depositor's hits bear a star; i = inactive; x = no result given.

SMILES	KCNQ1 pot	KCNQ1 inh	KCNK9 block	KCNK3 inh	hERG rescue	KCNK9 inh conf	Kir21 sel	HEK293 Tl ctr	KCNK3 confirm	KCNK3 uninduced
Cc1ccc(-c2nn(-c3ccccc3)cc2C=C2C(=O)CC(C)(C)CC2=O)cc1	i	i	i	i	-9	x	x	x	x	x
COC(=O)c1cc(COc2ccc3oc(C)c(C(=O)OC(C)C)c3c2)c(C)o1	i	i	-10*	i	-5	i	i	46%*	92*	0.14*
COc1ccc(/C=C/c2c(-c3ccc(OC)cc3)sc3cc(OC)c(OC)cc23)cc1	x	x	x	i	x	x	x	x	x	x
O=C(NNC(=O)c1cc(-c2ccc(Cl)cc2)nc2ccccc12)c1csc(N2CCOCC2)n1	i	i	-10*	-9*	-17	28%*	i	i	80*	i
COc1ccc(S(=O)(=O)n2nc(-c3cc(OC)c(OC)c(OC)c3)cc2N)cc1OC	x	x	x	i	x	x	x	x	x	x
Cc1ccc(CSCCNC(=O)CN(c2cc(C)ccc2C)S(C)(=O)=O)cc1	i	i	i	i	-15	i	i	i	x	x
COc1ccc(-c2noc(COc3ccc(C)c(C)c3)n2)cc1OC	i	i	i	i	-14	i	i	i	x	x
N#CC(c1ccc(F)cc1)c1ccc(C(=O)c2ccc(F)cc2)cc1 (centres undefined)	i	i	-9.7*	-10*	-7	49%*	i	34%*	120*	i
CSc1ccc(Cl)c(C(=O)NCCOc2cc(C(C)C)ccc2C)c1	i	i	-20*	-10*	-10	72%*	i	38%*	128*	0.13*
Cc1cc(NC(=O)c2cccc(COc3ccc(Br)cc3)c2)no1	i	i	-11*	-8.9*	-9	i	i	i	65*	i
C[C@H]1NC(=O)[C@]2(C)[C@@H](c3ccccc3)[C@H]3COc4ccccc4[C@H]3N2C1=O	x	x	x	i	x	x	x	x	x	x
O=C(OCC(=O)N(CCc1ccccc1)Cc1ccccc1)c1ccccc1O	i	8*	-18*	-12*	-12	74%*	i	39%*	118*	i
O=C(Oc1ccccc1O)c1cccc2ccccc12	i	i	i	x	-21	x	x	x	x	x
CC(=O)Nc1ccc2c(c1)C(=O)c1cccc(C(=O)O)c1-2	x	x	x	i	x	x	x	x	x	x
O=C(/C=C/c1cccc(C(F)(F)F)c1)Nc1cccc(C(F)(F)F)c1	i	9*	i	-11*	-5	i	i	i	107*	0.15*
CCCn1c(CN2CCN(C(C)=O)CC2)nc2cc(S(=O)(=O)N(C)C)ccc21	i	i	i	i	0	x	x	x	x	x
Cc1ccc(NC(=O)CN2C(=O)N/C(=C\c3ccco3)C2=O)cc1	x	x	x	i	x	x	x	x	x	x
COc1ccc(OC)c(CCNC(=O)c2cccc(NC(=O)C3=C(C)OCCS3)c2)c1	i	i	-8.2*	-11*	-22	38%*	i	i	97*	i
CC(C)Oc1ccc(C(=O)Nc2cccc(S(=O)(=O)N3CCCC3)c2)cc1	x	x	x	i	x	x	x	x	x	x
Cc1ccc(COn2c(-c3ccc(Cl)cc3Cl)nc3ncccc32)cc1	i	i	-11*	-9.6*	-15	56%*	i	42%*	120*	0.15*
Cc1sc(NC(=O)c2ccco2)c(CN2CCN(c3ccccc3)CC2)c1C	i	i	-9.9*	i	-15	35%*	i	35%*	113*	i
CCOC(CCn1c(SCc2ccc([N+](=O)[O-])cc2)nc2ccccc2c1=O)OCC	i	i	-15*	i	-6	74%*	i	38%*	117*	i
CC(C)N(C(=S)Nc1cccc(C(F)(F)F)c1)C(C)c1ccccn1 (centres undefined)	i	12*	-17*	-11*	-11	77%*	i	44%*	133*	0.12*
CCN(C(=O)c1c(-c2ccccc2Cl)noc1C)C1CCCCC1	i	i	-9.1*	-12*	-10	50%*	i	33%*	107*	i
O=C(c1ccc(Cl)c(S(=O)(=O)N2CCCCC2)c1)N1CCN(Cc2ccccc2)CC1	i	i	i	i	-3	i	i	i	x	x
SMILES	KCNQ1 pot	KCNQ1 inh	KCNK9 block	KCNK3 inh	hERG rescue	KCNK9 inh conf	Kir21 sel	HEK293 Tl ctr	KCNK3 confirm	KCNK3 uninduced
COc1cc(C(=O)NCc2nnc(SCC(=O)Nc3cccc(C(F)(F)F)c3)o2)cc(OC)c1OC	i	i	i	i	-2	x	x	x	x	x
CSc1nc(Cl)c(Cc2ccc(OC(C)C)cc2)c(N(C)C)n1	i	i	-8.4*	-8.8*	-20	i	i	38%*	134*	0.13*
O=C(c1c(F)cccc1F)N(C1CCCCC1)C1CCCCC1	i	i	-12*	-12*	-6	68%*	i	28%*	133*	0.12*
COc1ccccc1N(CC(=O)NCCSCc1cccc(C)c1)S(=O)(=O)c1ccccc1	i	9*	-16*	-13*	-18	48%*	i	28%*	105*	i
CCOC(=O)C1(CCCc2ccccc2)CCN(S(C)(=O)=O)CC1	i	i	i	i	-3	x	x	x	x	x
COC(=O)CSc1nc(N2CCCCC2)c2c(c1C#N)CCCC2	i	i	-10*	-11*	4	38%*	i	35%*	104*	i
COc1cccc(Nc2nc(-c3cccc(N4C(=O)c5ccccc5C4=O)c3)cs2)c1	i	i	i	i	-7	i	i	i	x	x
C/C(N)=C(/C#N)C(=O)COC(=O)c1cccc2ccccc12	i	i	i	i	-6	x	x	x	x	x
COC(=O)c1ccccc1NC(=O)N1CCc2ccc(NC(=O)c3ccccn3)cc2C1	i	i	-8.3*	i	-8	42%*	i	26%*	134*	0.16*
CCCc1ccc(-c2ccc(-c3noc(-c4ccncc4)n3)cc2)nc1	i	i	i	i	-8	x	x	x	x	x
CCc1ccc(NC(=O)c2sccc2-n2cccc2)cc1	i	i	-8.6*	-12*	-15	59%*	i	40%*	100*	0.15*
